From ChEMBL document CHEMBL2176883, “Aminopiperidine sulfonamide Cav2.2 channel inhibitors for the treatment of chronic pain” (J Med Chem, 2012) come the findings set out here.

A word on the inhibition: it is the relative decrease from the control value, in per cent. In general, IC50 refers to the concentration that gives 50% inhibition. The term Tmax denotes the time from dosing to the highest level. Broadly, the EC50 is the midpoint of the concentration-response curve. Read a high EC50 as a less potent agent.

One series addresses T1, PXR (Homo sapiens, UniProt O75469).
T1 sequence (O75469 whole entry): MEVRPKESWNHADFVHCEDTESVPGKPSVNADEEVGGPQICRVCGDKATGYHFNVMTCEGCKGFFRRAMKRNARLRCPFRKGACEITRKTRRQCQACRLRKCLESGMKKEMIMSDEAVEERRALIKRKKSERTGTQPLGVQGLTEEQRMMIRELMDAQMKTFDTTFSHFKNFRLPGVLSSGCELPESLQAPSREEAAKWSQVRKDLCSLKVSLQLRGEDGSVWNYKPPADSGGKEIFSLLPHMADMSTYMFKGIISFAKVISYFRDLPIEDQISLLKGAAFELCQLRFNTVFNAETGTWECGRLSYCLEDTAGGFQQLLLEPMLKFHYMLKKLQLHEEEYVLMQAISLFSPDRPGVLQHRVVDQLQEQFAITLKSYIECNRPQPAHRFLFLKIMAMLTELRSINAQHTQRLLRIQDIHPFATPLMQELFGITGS
As to the kind of experiment: Activation of PXR at 10 uM relative to control. Particulars: read-out: max activation; call rule not given here.

The test system of series [1] is Rattus norvegicus. The experiment in a line: Neurotoxicity in rat assessed as motor coordination at 100 mg/kg, po after 3 hrs. The arrangement: dose 100 mg/kg, route oral. The series is classed as toxicity, organism-based. Particulars: in vivo. The essentials:
(§1)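 Rats were dosed orally at 100 mg/kg, motor coordination was tested on a rota-rod 3 h later, and plasma and brain exposure were then measured.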

Series [2] deals with T2, hERG (Homo sapiens, UniProt Q12809). As to the kind of experiment: Displacement of [35S]-MK-0499 from human ERG at 10 uM. Particulars: probe [35S]-MK-0499. In outline: (§2)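 hERG binding was measured as displacement of 35S-labeled MK-0499 at single test concentrations.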
(In general: In a radioligand displacement assay an active substance lowers the binding of a labelled ligand.)

The target of another series is Cytochrome P450 3A4 (Homo sapiens, UniProt P08684). As to the kind of experiment: Inhibition of CYP3A4. It is filed as ADME.
The test system of series [3] is Canis familiaris. The experiment in a line: Cardiotoxicity in vagotomized dog assessed as heart rate at 1 to 10 mg/kg, iv up to 90 mins. Particulars: in vivo, 1.5 h. The series is classed as toxicity, organism-based, Canis lupus familiaris. Set-up: dose 1-10 mg/kg, route intravenous. In outline:
(§3)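 Anesthetized, vagotomized dogs received an intravenous infusion in sequential rising cumulative doses of 1, 3 and 10 mg/kg. MAP, HR, QRS, PR and QTc were monitored, with plasma exposure sampled at the indicated time points (n = 3).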

The next series addresses Cav1.2 (Homo sapiens, UniProt Q13936). The experiment in a line: Inhibition of Cav1.2 assessed as inhibition of calcium flux at 3 uM by cell based FLIPR assay. The essentials:
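Cav1.2 counterscreen using a related calcium-influx FLIPR assay, run as % inhibition at single concentrations or as a titration.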

Series [4] can be described thus: Drug level rat brain at 100 mg/kg, po after 3 hrs. The series is classed as ADME, organism-based. Set-up: dose 100 mg/kg, route oral. Particulars: read-out: Drug uptake. In outline: as §1
A short description of series [5]: Drug metabolism in Sprague-Dawley rat assessed as parent compound level in blood at 10 mg/kg, po after 8 hrs. The arrangement: dose 10 mg/kg, route oral. Particulars: read-out: Drug metabolism. It is filed as ADME, organism-based. In outline:
(§4)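 Male Sprague-Dawley rats were given a 10 mg/kg oral dose. Parent and metabolite concentrations were measured in whole blood and brain over time, including 8 h postdose.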

Series [6] can be described thus: Plasma concentration rat at 100 mg/kg, po after 3 hrs. It is filed as ADME, organism-based. The arrangement: dose 100 mg/kg, route oral. The essentials:
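Rat rota-rod motor coordination study; single 100 mg/kg oral dose; plasma and brain exposure determined 3 h postdose.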

Series [7] deals with Canis familiaris. The experiment in a line: Cardiotoxicity in vagotomized dog assessed as mean arterial pressure at 1 to 10 mg/kg, iv up to 90 mins. The series is classed as toxicity, organism-based, Canis lupus familiaris, Artery. Set-up: dose 1-10 mg/kg, route intravenous. Particulars: in vivo, 1.5 h. In outline:
as §3

Series [8] can be described thus: Plasma concentration in rat complete Freund's adjuvant-induced pain model at 30 mg/kg, po after 3 hrs. It is filed as ADME, organism-based. The arrangement: dose 30 mg/kg, route oral. In outline: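 Satellite rats in CFA inflammatory pain study, 30 mg/kg po; plasma exposure (μM) at 3 h, n = 2, standard deviation.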
In series [9] the target is T2, hERG. As to the kind of experiment: Displacement of [35S]-MK-0499 from human ERG at 1 uM. The note with it: probe [35S]-MK-0499. The essentials:
as §2

In series [10] the test system is Mus musculus. As to the kind of experiment: Antinociceptive activity in Cav2.2 expressing wild type mouse assessed as reversal of complete Freund's adjuvant-induced pain at 30 mg/kg, po after 2 hrs. It is filed as functional.
Series [11] has as its system Canis familiaris. As to the kind of experiment: Cardiotoxicity in vagotomized dog assessed as QTc interval at 1 to 10 mg/kg, iv up to 90 mins. It is filed as toxicity, organism-based, Canis lupus familiaris. The arrangement: dose 1-10 mg/kg, route intravenous. The note with it: in vivo, 1.5 h. In outline:
as §3

Series [12] deals with Mus musculus. As to the kind of experiment: Antinociceptive activity in Cav2.2 expressing wild type mouse SNL neuropathic pain model assessed as reversal of mechanical allodynia at 30 mg/kg, po after 2 hrs. The series is classed as functional. The essentials:
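Cav2.2+/+ and Cav2.2−/− mice underwent spinal nerve ligation, then got a single 30 mg/kg oral dose. Mechanical allodynia was scored 2 h postdose.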

A short description of series [13]: Plasma clearance in rat at 3 mg/kg, po and 1 mg/kg, iv. The series is classed as ADME, organism-based. In outline: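 Rat pharmacokinetics from iv and po arms: 0.6 mg/kg iv with 1.8 mg/kg po, or 1 mg/kg iv with 3 mg/kg po. AUC was normalized to po dose (μM·h·kg/mg). Clearance (mL/min/kg) and half-life come from the iv arm, and F% is oral bioavailability.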

Series [14] can be described thus: Tmax in rat at 3 mg/kg. The series is classed as ADME, organism-based. The arrangement: dose 3 mg/kg. Particulars: in vivo. In outline: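 Rat pharmacokinetics: 3 mg/kg po arm alongside 1 mg/kg iv; tmax from oral arm, half-life from iv dosing.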
Series [15] in a line: Plasma concentration in vagotomized dog at 10 mg/kg, iv after 90 mins. The arrangement: dose 10 mg/kg, route intravenous. The series is classed as ADME, organism-based, Canis lupus familiaris. In outline: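 Anesthetized, vagotomized dogs; intravenous infusion in sequential rising doses of 1, 3 and 10 mg/kg (cumulative); plasma exposure sampled at indicated time points, n = 3.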

Series [16] deals with T3, Nuclear receptor subfamily 1 group I member 2 (Homo sapiens, UniProt O75469).
T3 sequence (O75469 whole entry): T1 sequence (O75469 whole entry)
The experiment in a line: Activation of PXR. In outline: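 PXR activation read as EC50, with maximal activation given as % at 10 μM.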

The subject of the next series is Brain. The experiment in a line: Drug metabolism in Sprague-Dawley rat assessed as 3-trifluoromethylbenzenesulfonamide level in brain at 10 mg/kg, po after 8 hrs. It is filed as ADME, organism-based. The arrangement: dose 10 mg/kg, route oral. Particulars: in vivo. In outline: as §4
Series [17] concerns Rattus norvegicus. The experiment in a line: Antinociceptive activity in rat assessed as reversal of complete Freund's adjuvant-induced pain at 10 mg/kg, po after 3 hrs. It is filed as functional. The essentials:
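Rats had complete Freund's adjuvant-induced inflammatory pain and got oral dosing. Allodynia was read at 1 and 3 h postdose. Percent reversal per rat = (postdose − predose)/(preinjury − predose). Groups had at least six animals, reported as mean + SEM.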

T2 sequence (Q12809 whole entry): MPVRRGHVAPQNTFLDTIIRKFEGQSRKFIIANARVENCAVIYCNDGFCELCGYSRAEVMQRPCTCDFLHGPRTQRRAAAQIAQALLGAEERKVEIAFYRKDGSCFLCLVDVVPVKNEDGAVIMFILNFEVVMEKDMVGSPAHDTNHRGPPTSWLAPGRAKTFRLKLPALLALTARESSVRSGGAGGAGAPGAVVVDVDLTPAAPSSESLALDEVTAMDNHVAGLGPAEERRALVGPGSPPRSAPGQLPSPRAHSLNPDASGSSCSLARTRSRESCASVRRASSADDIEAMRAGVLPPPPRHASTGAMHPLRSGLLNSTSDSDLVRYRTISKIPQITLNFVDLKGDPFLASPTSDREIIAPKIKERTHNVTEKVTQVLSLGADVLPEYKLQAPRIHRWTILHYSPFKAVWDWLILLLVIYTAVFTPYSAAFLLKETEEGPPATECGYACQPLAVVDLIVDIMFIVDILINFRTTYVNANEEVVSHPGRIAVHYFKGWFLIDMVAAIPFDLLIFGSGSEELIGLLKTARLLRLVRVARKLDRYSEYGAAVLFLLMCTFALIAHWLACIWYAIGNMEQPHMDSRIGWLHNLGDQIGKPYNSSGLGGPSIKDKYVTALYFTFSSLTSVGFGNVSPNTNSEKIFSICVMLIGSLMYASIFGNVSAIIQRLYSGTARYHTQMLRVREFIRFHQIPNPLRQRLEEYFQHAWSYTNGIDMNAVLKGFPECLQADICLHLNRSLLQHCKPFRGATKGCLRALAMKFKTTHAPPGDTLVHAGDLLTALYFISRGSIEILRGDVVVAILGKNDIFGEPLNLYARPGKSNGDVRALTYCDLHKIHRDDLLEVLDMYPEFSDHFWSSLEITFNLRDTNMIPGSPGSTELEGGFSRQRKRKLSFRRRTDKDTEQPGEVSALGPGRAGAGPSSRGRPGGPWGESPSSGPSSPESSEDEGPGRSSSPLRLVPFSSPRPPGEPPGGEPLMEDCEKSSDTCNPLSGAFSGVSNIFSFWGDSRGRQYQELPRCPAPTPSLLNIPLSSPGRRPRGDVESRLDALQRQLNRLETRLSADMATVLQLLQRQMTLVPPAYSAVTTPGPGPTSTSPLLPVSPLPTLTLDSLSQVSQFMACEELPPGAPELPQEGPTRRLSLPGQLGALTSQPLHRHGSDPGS
Cav1.2, sequence (Q13936 whole entry): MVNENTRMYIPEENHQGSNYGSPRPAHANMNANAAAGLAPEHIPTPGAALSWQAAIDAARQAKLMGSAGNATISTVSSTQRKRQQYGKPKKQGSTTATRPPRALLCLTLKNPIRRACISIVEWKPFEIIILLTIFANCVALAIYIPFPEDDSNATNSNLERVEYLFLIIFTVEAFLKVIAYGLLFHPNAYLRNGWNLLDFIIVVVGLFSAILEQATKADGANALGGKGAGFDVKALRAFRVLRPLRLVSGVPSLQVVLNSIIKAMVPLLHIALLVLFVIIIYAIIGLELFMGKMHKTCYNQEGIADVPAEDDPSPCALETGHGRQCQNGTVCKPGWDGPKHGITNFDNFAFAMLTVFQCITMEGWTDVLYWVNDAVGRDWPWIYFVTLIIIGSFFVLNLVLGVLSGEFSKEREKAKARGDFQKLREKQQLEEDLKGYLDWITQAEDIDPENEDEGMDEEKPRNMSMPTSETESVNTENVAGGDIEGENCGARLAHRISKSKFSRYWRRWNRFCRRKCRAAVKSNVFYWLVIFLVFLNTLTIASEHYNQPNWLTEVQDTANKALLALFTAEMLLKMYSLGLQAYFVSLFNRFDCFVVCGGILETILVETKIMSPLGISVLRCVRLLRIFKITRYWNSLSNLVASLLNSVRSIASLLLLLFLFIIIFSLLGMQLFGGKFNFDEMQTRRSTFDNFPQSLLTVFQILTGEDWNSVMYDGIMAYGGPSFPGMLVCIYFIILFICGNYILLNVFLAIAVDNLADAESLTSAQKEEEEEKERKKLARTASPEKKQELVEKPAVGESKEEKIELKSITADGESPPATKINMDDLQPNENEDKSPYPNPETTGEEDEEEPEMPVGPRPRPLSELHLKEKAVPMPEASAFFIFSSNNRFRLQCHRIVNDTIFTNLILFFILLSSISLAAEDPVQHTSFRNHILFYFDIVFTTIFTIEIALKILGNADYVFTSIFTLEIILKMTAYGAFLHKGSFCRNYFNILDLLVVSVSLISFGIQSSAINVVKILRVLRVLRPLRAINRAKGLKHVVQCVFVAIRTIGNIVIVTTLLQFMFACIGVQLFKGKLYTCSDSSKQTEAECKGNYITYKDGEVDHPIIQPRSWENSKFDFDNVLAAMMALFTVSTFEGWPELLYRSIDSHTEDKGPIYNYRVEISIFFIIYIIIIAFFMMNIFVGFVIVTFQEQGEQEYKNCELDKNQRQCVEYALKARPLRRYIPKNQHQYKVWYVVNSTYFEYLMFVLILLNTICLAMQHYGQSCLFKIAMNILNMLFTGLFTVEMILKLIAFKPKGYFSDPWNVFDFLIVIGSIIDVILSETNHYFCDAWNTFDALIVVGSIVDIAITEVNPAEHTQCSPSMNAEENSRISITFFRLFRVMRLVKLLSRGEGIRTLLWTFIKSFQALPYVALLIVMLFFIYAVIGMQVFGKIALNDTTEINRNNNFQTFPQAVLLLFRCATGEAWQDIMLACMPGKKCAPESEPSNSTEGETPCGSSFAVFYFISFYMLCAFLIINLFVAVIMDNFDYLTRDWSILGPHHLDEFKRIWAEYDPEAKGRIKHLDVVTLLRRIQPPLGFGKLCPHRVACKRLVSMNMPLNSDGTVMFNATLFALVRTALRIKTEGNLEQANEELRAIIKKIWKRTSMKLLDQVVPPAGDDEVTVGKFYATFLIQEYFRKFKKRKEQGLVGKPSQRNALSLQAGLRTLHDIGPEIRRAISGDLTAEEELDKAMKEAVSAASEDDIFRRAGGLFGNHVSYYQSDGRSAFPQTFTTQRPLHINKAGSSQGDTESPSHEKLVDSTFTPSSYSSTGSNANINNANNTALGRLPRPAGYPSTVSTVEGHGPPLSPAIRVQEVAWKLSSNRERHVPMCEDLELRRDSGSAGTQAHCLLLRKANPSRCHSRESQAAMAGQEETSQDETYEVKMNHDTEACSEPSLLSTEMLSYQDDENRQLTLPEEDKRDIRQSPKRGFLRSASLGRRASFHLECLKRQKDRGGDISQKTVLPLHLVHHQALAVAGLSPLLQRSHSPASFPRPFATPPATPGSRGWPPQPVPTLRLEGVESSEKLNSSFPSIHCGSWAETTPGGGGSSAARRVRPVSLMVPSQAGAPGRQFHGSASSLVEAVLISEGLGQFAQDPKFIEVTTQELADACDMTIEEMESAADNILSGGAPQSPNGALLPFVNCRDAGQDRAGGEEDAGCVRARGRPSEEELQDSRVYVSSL
Cytochrome P450 3A4, sequence (P08684 whole entry): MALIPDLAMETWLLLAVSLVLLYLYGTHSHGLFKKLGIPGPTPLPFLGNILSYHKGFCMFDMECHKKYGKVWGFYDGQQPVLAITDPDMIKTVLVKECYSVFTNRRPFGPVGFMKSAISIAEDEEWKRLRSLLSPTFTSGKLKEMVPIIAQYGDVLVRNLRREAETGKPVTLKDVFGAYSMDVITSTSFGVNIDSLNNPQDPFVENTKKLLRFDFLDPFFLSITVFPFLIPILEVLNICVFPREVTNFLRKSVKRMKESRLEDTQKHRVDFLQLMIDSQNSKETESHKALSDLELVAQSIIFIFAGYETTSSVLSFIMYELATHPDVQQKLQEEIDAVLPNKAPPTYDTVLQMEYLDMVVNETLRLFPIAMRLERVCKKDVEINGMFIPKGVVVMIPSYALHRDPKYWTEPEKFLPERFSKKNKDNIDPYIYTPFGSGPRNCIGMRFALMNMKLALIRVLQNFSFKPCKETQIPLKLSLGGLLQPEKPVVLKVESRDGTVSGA

As for `CS(=O)(=O)c1ccc(F)cc1C(=O)N1CCC(N(C2CC2)S(=O)(=O)c2cccc(C(F)(F)F)c2)CC1`, the Emax at 10 µM on PXR was 124%. Also, the Activity entry in the series with Rattus norvegicus [1] is “Non-toxic”; in the series with Canis familiaris [3], “Non-toxic”; in the series with Canis familiaris [7], “Non-toxic”; in the series with Mus musculus [10], 35%; in the series with Canis familiaris [11], “Non-toxic”; in the series on Mus musculus [12], 38%. Besides, the Activity with Rattus norvegicus [17] turned out to be 49%. The compound further displayed an inhibition at 10 µM at hERG [2] of 32%. On Cytochrome P450 3A4, this compound had a concentration for half-maximal inhibition (IC50) of 5100 nM. At Cav1.2, the inhibition at 3 µM was determined as 34%. The concentration at 3 h is 11.9 µM in [4], 9.5 µM in [6] and 1.6 µM in series [8]. For the same compound, the concentration at 8 h in series [5] worked out at 0.31 µM. This compound registered an inhibition at 1 µM on hERG [9] of 1.6%. This compound showed a clearance in series [13] of 35 mL/min/kg. Also, the Tmax in series [14] turned out to be 1.7 h. In series [15], this compound displayed a concentration at 1.5 h of 20.4 µM. The compound further displayed a concentration giving a half-maximal response (EC50) in [16] of 430 nM. In addition, the Drug metabolism result with Brain was “Active”.
